ChEMBL document CHEMBL1124954, “Atrial natriuretic peptide receptor modulators: effects of disubstituted quinazolines on receptor binding and in vitro biological activity” (J Med Chem, 1990)
Activity calls are given as the source filed them. The calls are words filed in the database; no cut-off is given here.

What was measured:
[1] = Percent increase in [125I]rANP binding at 20 uM concentration in bovine zona glomerulosa membranes; format: cell membranes
[2] = In vitro binding affinity towards atrionatriuretic peptide receptor (ANP) using [125I]rANP as radioligand in bovine adrenal zonal glomerulosa membranes
[3] = species: Rattus norvegicus; test: ACTH-stimulated aldosterone synthesis was determined in rat adrenal glomerulosa cell suspension (control = 8.5+/-0.9); format: functional
[4] = species: Rattus norvegicus; test: Inhibition of aldosterone synthesis was determined in rat adrenal glomerulosa per 2 hours at 3 uM concentration, in the absence of rANP (control = 1+/-0.1); format: functional
[5] = species: Rattus norvegicus; test: Concentration for rANP inhibition of aldosterone synthesis was determined in rat adrenal glomerulosa; format: functional
Summary of the method: (§1)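 Collagenase-dispersed male Sprague-Dawley rat adrenal glomerulosa cells were used at about 30,000 cells/mL in M199 with KCl 3.5 mM and BSA 2 mg/mL. They were incubated 2 h at 37 °C with ACTH 1 nM and rANP 10⁻¹⁰–10⁻⁸ M, plus compound or water vehicle. Aldosterone was measured by RIA. The EC50 came from a four-parameter logistic fit, compared by Student's t test, 10 experiments.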

[6] = In vitro binding affinity towards Atrionatriuretic peptide receptor (ANP) using [125I]rANP as radioligand in bovine adrenal zonal glomerulosa membranes
[7] = In vitro binding affinity towards atrionatriuretic peptide receptor (ANP) using [125I]rANP as radioligand in bovine adrenal zonal glomerulosa membranes; Not active at 20 uM
[8] = species: Rattus norvegicus; test: Inhibition of ACTH (1 nM)-stimulated aldosterone synthesis was determined in rat adrenal glomerulosa (control = 17.4+/-2.5); format: functional
[9] = species: Rattus norvegicus; test: Inhibition of aldosterone synthesis was determined in rat adrenal glomerulosa per 2 hours at 10 uM concentration, in the absence of rANP (control = 1.8+/-0.5); format: functional
[10] = species: Rattus norvegicus; test: Concentration for rANP inhibition of aldosterone synthesis was determined n rat adrenal glomerulosa; format: functional; summary of the method: as §1

## CCN(CC)c1nc(NCC/N=C(/NC)NC#N)c2ccccc2n1
[1]
  Increase: 25%

## O=C(c1ccco1)N1CCN(c2nc(N3CCCC3)c3ccccc3n2)CC1
[2]
  SC50: 7 µM

## CCN(CC)c1nc(NCCCN=C(N)N)c2ccccc2n1
[2]
  SC50: 1.8 µM
[3]
  Concentration: 7.7 ng/mL
[4]
  Concentration: 0.9 ng/mL
[5]
  EC50: 0.12 nM

## CC/N=C(/N)NCCNc1nc(N(CC)CC)nc2ccccc12
[2]
  SC50: 7.4 µM

## CN(CCCNC(=O)c1ccco1)c1nc(N2CCCC2)c2ccccc2n1
[2]
  SC50: 5.6 µM

## COc1cc2nc(N3CCN(C(=O)c4ccco4)CC3)nc(N)c2cc1OC
[6]
  SC50: 25 µM

## CCN(CC)c1nc(NCCN=C(N)N)c2ccccc2n1
[2]
  SC50: 2.4 µM

## c1ccc2c(N3CCCC3)nc(N3CCNCC3)nc2c1
[2]
  SC50: 4.2 µM

## CCN(CC)c1nc(NCCCCN=C(N)N)c2ccccc2n1
[2]
  SC50: 2.2 µM

## CCN(CC)c1nc(NCC/N=C(\N)NC)c2ccccc2n1
[2]
  SC50: 4.5 µM

## CC/N=C(/NC#N)NCCNc1nc(N(CC)CC)nc2ccccc12
[1]
  Increase: 12%

## CN(CCCN=C(N)N)c1nc(N2CCCC2)c2ccccc2n1
[2]
  SC50: 1.5 µM

## CCN(CC)c1nc(OC)c2ccccc2n1
[7]
  SC50: inactive
[8]
  Concentration: 17.8 ng/mL
[9]
  Concentration: 1.4 ng/mL
[10]
  EC50: 0.18 nM
